Test results taken from ChEMBL document CHEMBL3227967, “Quantitative structure-activity relationships in 1-aryl-2-(alkylamino)ethanol antimalarials” (J Med Chem, 1979).

Tested on: not listed separately
Experiment: Lipophilicity, log P of the compound in 0.1 N HCl solution
Format: physicochemical
Conditions: 0.1 N HCl solution; read-out: logP
Method in brief: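 Partition coefficients of the hydrochloride salts were measured from 0.1 N HCl solution unless a footnote says otherwise. Some entries were not measured. They were calculated by adding the Δlog P of the corresponding phenanthrene analogues to the measured log P of a reference hydrochloride.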

Row | Compound | logP
1 | CC(C)(C)c1cc(C(O)CC2CCCCN2)c2cc(Cl)ccc2n1 (stereo not drawn) | 2.74
2 | N#CCCN(CCC#N)CC(O)c1cc2ccccc2c2ccccc12 (stereo not drawn) | 0.37
3 | OCCN(CC(O)c1cc2ccccc2c2ccccc12)C1CCCCC1 (stereo not drawn) | 2
4 | CCCCN(CCCC)CC(O)c1cc(OC)c2cc(OC)c(Cl)cc2n1 (stereo not drawn) | 1.71
5 | CC(C)(C)CC(C)(C)NCC(O)c1c2ccccc2cc2ccccc12 (stereo not drawn) | 3.46
6 | Cc1ccc(Oc2cc(C(O)CC3CCCCN3)c3cc(Cl)ccc3n2)cc1 (stereo not drawn) | 3.4
7 | O=C(O)CCNCC(O)c1cc2ccccc2c2ccccc12 (stereo not drawn) | 0.6
8 | CC(C)c1cc(C(O)CC2CCCCN2)c2ccccc2n1 (stereo not drawn) | 1.58
9 | OC(CC1CCCCN1)C1CC=Nc2c1cccc2C(F)(F)F (stereo not drawn) | 1.12
10 | OC(CN1C=COC=C1)c1cc(-c2ccc(F)cc2)nc2cc(F)ccc12 (stereo not drawn) | 0
11 | C=CCN(CC=C)CC(O)c1cc2ccccc2c2ccccc12 (stereo not drawn) | 0.59
12 | COc1ccc2nccc(C(O)CC3CCC(/C=C/Br)CN3)c2c1 (stereo not drawn) | 1.71
13 | CCCCN(CCCC)CC(O)c1cnc2c(C)cc(C)cc2c1Cl (stereo not drawn) | 2.87
14 | O=C(Nc1cccc(C(F)(F)F)c1)c1cc(C(O)CC2CCCCN2)c2cccc(C(F)(F)F)c2n1 (stereo not drawn) | 2.3
15 | CCCCN(CCCC)CC(O)c1ccc2cc(Cl)cc(Cl)c2n1 (stereo not drawn) | 2.46
16 | CCCCN(CCCC)CC(O)c1ccc(Cl)c2c(C)ccnc12 (stereo not drawn) | 2.31
17 | N#CCCN(CC(O)c1cc2ccccc2c2ccccc12)C1CCCCC1 (stereo not drawn) | 2.27
18 | CN(C)CC(O)c1cc2ccccc2c2ccccc12 (stereo not drawn) | 1.08
19 | CC(C)(C)c1cc(C(O)CC2CCCCN2)c2ccccc2n1 (stereo not drawn) | 2.03

Row | Compound | logP
20 | CCCCN(CCCC)CC(O)c1cnc2cc(Cl)ccc2c1Cl (stereo not drawn) | 2.46
21 | OC(CC1CC2CCC(CC2)C1)c1cc2ccccc2c2cc(Br)ccc12 (stereo not drawn) | 3.74
22 | OC(CC1CCCCN1)c1ccnc2ccccc12 (stereo not drawn) | 0.05
23 | CCN(CC)CC(O)c1cc2ccccc2c2ccccc12 (stereo not drawn) | 1.37
24 | OC(CC1CC2CCN1CC2)c1cc2ccccc2c2cc(Br)ccc12 (stereo not drawn) | 2.98
25 | CCCCN(CCCC)CC(O)c1cc(OC)c2cc(Cl)cc(Cl)c2n1 (stereo not drawn) | 2.44
26 | CCCCNCC(O)c1cc2ccccc2c2ccccc12 (stereo not drawn) | 2.3
27 | OC(CN1CCCCC1)c1cc2ccccc2c2sccc12 (stereo not drawn) | 1.73
28 | CCC1C[N+]2(CC(O)c3ccnc4ccc(OC)cc34)CCC1CC2 (stereo not drawn) | 2.31
29 | CCCCN(CCCC)CC(O)c1ccc2cc(OC)c(Cl)cc2n1 (stereo not drawn) | 1.73
30 | CCCNCC(O)c1cc2ccccc2c2ccccc12 (stereo not drawn) | 1.86
31 | OC(c1cc2ccccc2c2ccccc12)C1CCCCN1 (stereo not drawn) | 2.01
32 | OC(c1cc(-c2ccccc2)nc2ccccc12)C1CCCCN1 (stereo not drawn) | 1.58
33 | OC(CN1C=COC=C1)c1cc(-c2ccc(Cl)cc2)nc2cc(Cl)ccc12 (stereo not drawn) | 1.14
34 | Cc1cc(-c2ccccc2)nc2c(C)cc(C(O)CN3CCCCCC3)cc12 (stereo not drawn) | 4.03
35 | OC(CN1CCCCCC1)c1cccc2ccc(-c3ccccc3)nc12 (stereo not drawn) | 2.91
36 | CCNCC(O)c1cc2ccccc2c2ccccc12 (stereo not drawn) | 1.42
37 | Cc1cc(C)c2ncc(C(O)CC3CCCCN3)cc2c1 (stereo not drawn) | 1.17
38 | CCN(CC)CC(O)c1cc(Cl)cc2cccnc12 (stereo not drawn) | 0.12

Next, values leading:

Row | logP | Compound
39 | 4.89 | CCCCCCCN(CCCCCCC)CC(O)c1cc2ccncc2c2cc(Br)ccc12 (stereo not drawn)
40 | 5.13 | CCCCN(CCCC)CC(O)c1cc(-c2ccc(Cl)cc2)c2cc(Cl)cc(Cl)c2n1 (stereo not drawn)
41 | 3.69 | CCCCCCN(CCCCCC)CC(O)c1ccc(Cl)c2ncccc12 (stereo not drawn)
42 | 0.99 | CCNCC(O)c1cc(-c2ccccc2)nc2ccccc12 (stereo not drawn)
43 | 4.4 | CCCCCCN(CCCCCC)CC(O)c1ccc2cc(Cl)cc(Cl)c2n1 (stereo not drawn)
44 | 4.03 | CCCCCCCN(CCCCCCC)CC(O)c1cc2ncccc2c2ccccc12 (stereo not drawn)
45 | 5.18 | CCCCCN(CCCCC)CC(O)c1cc(-c2ccccc2)nc(-c2ccccc2)c1 (stereo not drawn)
46 | 5.65 | CCCCCCN(CCCCCC)CC(O)c1cc(Cl)c2nc(-c3ccccc3)ccc2c1 (stereo not drawn)
47 | 8.83 | CCCCCCCN(CCCCCCC)CC(O)c1cc(-c2ccc(Br)cc2)nc(-c2ccc(Br)cc2)c1 (stereo not drawn)
48 | 3.58 | CCCCCN(CCCCC)CC(O)c1cc(-c2ccccc2)nc2ccccc12 (stereo not drawn)
49 | 2.25 | CN(C)CC(O)c1cc(-c2ccccc2)nc(-c2ccccc2)c1 (stereo not drawn)
50 | 4.38 | CCCCCCN(CCCCCC)CC(O)c1cc(OC)c2cc(Cl)cc(Cl)c2n1 (stereo not drawn)
51 | 5.94 | CCCCCCCN(CCCCCCC)CC(O)c1cc2ccccc2c2ccccc12 (stereo not drawn)
52 | 2.8 | CCCCCNCC(O)c1cc2ccccc2c2ccccc12 (stereo not drawn)
53 | 1.92 | CCCCN(CCCC)CC(O)c1cnc2c(C(F)(F)F)cccc2c1 (stereo not drawn)
54 | 3.03 | CCCNCC(O)c1cc(-c2ccccc2)nc(-c2ccccc2)c1 (stereo not drawn)
55 | 5.51 | CCCCCCCN(CCCCCCC)CC(O)c1cc(-c2ccccc2)nc2ccccc12 (stereo not drawn)
56 | 0.94 | CCN(CC)CC(O)c1cc(-c2ccccc2)nc2ccccc12 (stereo not drawn)
57 | 4.89 | CCCCCCCN(CCCCCCC)CC(O)c1cc2ccc(Br)cc2c2cccnc12 (stereo not drawn)
58 | 2.19 | CCCCN(CCCC)CC(O)c1cccc2cc(Cl)ccc12 (stereo not drawn)
59 | 8.13 | CCCCCCCCCCN(CCCCCCCCCC)CC(O)c1ccc(Cl)c2ccccc12 (stereo not drawn)

Row | logP | Compound
60 | 7.69 | CCCCCCCN(CCCCCCC)CC(O)c1cccc2ccc3c4ccccc4cc(Br)c3c12 (stereo not drawn)
61 | 4.74 | CCCCCCCN(CCCCCCC)CC(O)c1cc2ccc(Cl)cc2c2cccnc12 (stereo not drawn)
62 | 6.11 | CCCCCCN(CCCCCC)CC(O)c1cc(-c2ccccc2)nc(-c2ccccc2)c1 (stereo not drawn)
63 | 5.4 | CCCCCCN(CCCCCC)CC(O)c1cnc2cc(Cl)ccc2c1Cl (stereo not drawn)
64 | 5.25 | CCCCCCCN(CCCCCCC)CC(O)c1ccc(Cl)c2c(C)ccnc12 (stereo not drawn)
65 | 7.11 | CCCCCCCN(CCCCCCC)CC(O)c1cc(-c2ccccc2)nc(-c2ccccc2)c1 (stereo not drawn)
66 | 1.87 | CCCCNCC(O)c1cc(-c2ccccc2)nc2ccccc12 (stereo not drawn)
67 | 2.57 | CCCCN(CCCC)CC(O)c1cc(-c2ccccc2)nc2ccccc12 (stereo not drawn)
68 | 8.34 | CCCCCCCCN(CCCCCCCC)CC(O)c1cc(-c2ccc(Cl)c(Cl)c2)nc2ccc(OC)cc12 (stereo not drawn)
69 | 1.75 | CCCCN(CCCC)CC(O)c1cc(Cl)cc2cccnc12 (stereo not drawn)
70 | 5.67 | CCCCN(CCCC)CC(O)c1cc(-c2ccc(Cl)cc2)c2cc(-c3ccccc3)ccc2n1 (stereo not drawn)
71 | 6 | CCCCN(CCCC)CC(O)c1c(C)c(-c2ccc(C)cc2C)nc2c1ccc1ccccc12 (stereo not drawn)
72 | 3.75 | CCCCN(CCCC)CC(O)c1cc(-c2cccc(O)c2)nc2c(Cl)cc(Cl)cc12 (stereo not drawn)
73 | 2.15 | CNCC(O)c1cc(-c2ccccc2)nc(-c2ccccc2)c1 (stereo not drawn)
74 | 3.86 | CCCCN(CCCC)CC(O)c1c(Br)c(-c2ccccc2)nc2ccccc12 (stereo not drawn)
75 | 3.97 | CCCCN(CCCC)CC(O)c1cc(-c2ccccc2C(F)(F)F)nc(C(F)(F)F)c1 (stereo not drawn)
76 | 2.12 | CCCN(CCC)CC(O)c1cc2ccccc2c2ccccc12 (stereo not drawn)
77 | 2.19 | CCCCN(CCCC)CC(O)c1ccc(Cl)c2ccccc12 (stereo not drawn)
78 | 2.37 | CCCCCNCC(O)c1cc(-c2ccccc2)nc2ccccc12 (stereo not drawn)
79 | 6.01 | CCCCCCCN(CCCCCCC)CC(O)c1cc2c(Cl)cc(Cl)cc2c2ccc(C)nc12 (stereo not drawn)

Same assay, conditions: buffer

Row | logP | Compound
80 | 9.95 | CCCCCCCN(CCCCCCC)CC(O)c1cc(-c2ccc(Cl)c(Cl)c2)nc(-c2ccc(Cl)c(Cl)c2)c1 (stereo not drawn)

Tested on: Plasmodium berghei
Experiment: Antimalarial activity against Plasmodium berghei
Format: functional
Conditions: not given

Row | Compound | log(1/C)
81 | CC(C)(C)c1cc(C(O)CC2CCCCN2)c2cc(Cl)ccc2n1 (stereo not drawn) | 2.48
82 | CCCCCCCN(CCCCCCC)CC(O)c1cc2ccncc2c2cc(Br)ccc12 (stereo not drawn) | 2.12
83 | CC(C)(C)c1cc(C(O)CC2CCCCN2)c2ccccc2n1 (stereo not drawn) | 2.08
